# Source: PubChem
# Xi reactivation: activators of inactive X chromosome reactivation, primary screen, imaging, XiGFP fibroblasts, GFP high-content imaging, set 2; XiGFP mouse fibroblasts, % GFP-positive cells imaging, 3 d; cells co-treated with 5-aza-dC sensitizer; scaled so ellipticine positive control = 100%; activation, % at 7.58 µM; actives 0.055% (n = 360,000); AID 743238, 2013;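 active means mean normalized replicate activation at least 10% and every replicate at or above 10%; inconclusive means only one of the two criteria met; inactive means mean below 10% and not all replicates reach 10%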;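 further: 0% = median of on-plate neutral control wells and 100% = ellipticine 6 µM median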
#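 Schedule: 3 d treatment, 15 min room-temperature fixation; system: 68-5-11 XiGFP fibroblast line; buffer or medium: DMEM plus 5-aza-dC sensitizer; control set: ellipticine 6 µM positive control; compound: one concentration, pinned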
# Myeloid diff 2: induction of myeloid progenitor differentiation, primary screen, cell-based, flow cytometry, MLPCN library. ER-HoxA9 myeloid progenitors, lysozyme-GFP differentiation. calls only at 10 µM. actives 1% (n = 360,000). AID 624256, 2012;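 active means normalized GFP-positive differentiation at or above the plate's own cutoff, the solvent-only control mean plus 3 SD; inconclusive means no clear call, values can overlap the other calls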;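 further: cells exposed to compound for four days before flow analysis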
# ABCB6 inh 2: ABCB6 transporter inhibitors, primary screen, K562-ABCB6 cells, flow cytometry, MLPCN library. K562-ABCB6 porphyrin accumulation, 1 h; hits give low values. actives 0.19% (n = 360,000). ATP-binding cassette sub-family B member 6 (Homo sapiens), Q9NP58. AID 602162, 2011. fluorescence ratio to DMSO, % at 10 µM;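 active means fluorescence ratio to DMSO below 75%, the collection mean minus 3 SD; inconclusive means too few cells collected in the well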;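 further: signal is porphyrin accumulated inside mitochondria; 100% equals median channel fluorescence of DMSO control wells; lower ratio means ABCB6 inhibition with less porphyrin fluorescence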
# Target sequence (Q9NP58 whole entry, looked up): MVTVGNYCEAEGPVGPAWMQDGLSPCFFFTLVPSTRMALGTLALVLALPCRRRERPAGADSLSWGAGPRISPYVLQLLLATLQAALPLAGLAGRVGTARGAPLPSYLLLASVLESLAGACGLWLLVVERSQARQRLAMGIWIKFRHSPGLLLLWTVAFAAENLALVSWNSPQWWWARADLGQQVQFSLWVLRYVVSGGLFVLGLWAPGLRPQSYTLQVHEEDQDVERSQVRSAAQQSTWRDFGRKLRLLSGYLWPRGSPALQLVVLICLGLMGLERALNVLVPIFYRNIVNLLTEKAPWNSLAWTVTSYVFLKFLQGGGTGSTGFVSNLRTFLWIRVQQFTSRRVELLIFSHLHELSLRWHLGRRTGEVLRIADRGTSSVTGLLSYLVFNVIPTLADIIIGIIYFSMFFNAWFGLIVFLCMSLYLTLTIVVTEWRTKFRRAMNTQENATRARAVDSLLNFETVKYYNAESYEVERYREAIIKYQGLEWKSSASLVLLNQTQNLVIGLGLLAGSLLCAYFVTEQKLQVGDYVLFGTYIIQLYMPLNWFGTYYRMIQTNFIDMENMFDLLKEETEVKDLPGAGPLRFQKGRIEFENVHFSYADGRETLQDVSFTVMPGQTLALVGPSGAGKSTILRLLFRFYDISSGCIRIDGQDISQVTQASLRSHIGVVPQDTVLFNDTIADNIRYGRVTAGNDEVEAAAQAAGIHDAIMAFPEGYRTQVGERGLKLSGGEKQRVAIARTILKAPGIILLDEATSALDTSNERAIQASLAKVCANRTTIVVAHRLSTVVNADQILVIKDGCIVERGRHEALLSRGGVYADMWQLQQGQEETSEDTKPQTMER
# Starred values were filed as active, the others as inactive; i = inactive; ? = inconclusive; / = no result given; + = active, no number. Only a selection was taken, and hits are over-represented in it overall.
SMILES,Xi reactivation,Myeloid diff 2,ABCB6 inh 2
O=c1cc(-c2ccccc2F)oc2ccccc12,/,i,93
O=C1c2cccc([N+](=O)[O-])c2C(=O)N1CCO,0,+,404
CC1(c2ccc([N+](=O)[O-])cc2)NC(=O)N(CC(=O)Nc2ccc(N3CCCCC3)cc2)C1=O (stereo not given),0,+,91
C[C@@H]1CN([C@@H](C)CO)C(=O)Cc2cc(NC(=O)CCN3CCOCC3)ccc2O[C@@H]1CN(C)C,-1,/,/
O=C(CN1CCOCC1)N[C@H]1CC[C@H](CCNC(=O)C2CCCCC2)O[C@H]1CO,0,/,/
O=C(NCC[C@@H]1CC[C@H](NS(=O)(=O)c2ccc(F)cc2)[C@H](CO)O1)Nc1ccc(Cl)cc1,0,/,/
COCCOC(=O)c1cc(C(=O)c2cc(F)ccc2O)coc1=N,/,+,105
COc1cc2c(c(O)c1OC)-c1c(cc(OC)c(OC)c1OC)C[C@@H](C)[C@@H](C)C2,0,i,95
CCCCN1C(=O)c2ccc(C(=O)Nc3cccc(C)c3C)cc2C1=O,/,i,90
Cc1ccc(S(=O)(=O)N(C)C[C@H]2Oc3ccc(NC(=O)CCN4CCOCC4)cc3CC(=O)N([C@@H](C)CO)C[C@@H]2C)cc1,0,/,/
COc1cccc(CNC(=O)C[C@H]2CC[C@H](NC(C)=O)[C@@H](CO)O2)c1,0,/,/
C[C@@H]1CN([C@H](C)CO)C(=O)c2cc(NS(=O)(=O)c3ccc(F)cc3)ccc2O[C@@H]1CN(C)CC1CC1,-1,/,/
CC1CC(C)CN(C(=O)CN2C(=O)NC3(CCCCCC3)C2=O)C1 (stereo not given),0,i,102
Cn1c(C(=O)NCCN2CCc3ccccc3C2)cc2c(=O)n(C)c3ccccc3c21,1,i,109
Cc1ccccc1NC(=O)COC(=O)c1ccc(S(=O)(=O)N2CCCC2)cc1,0,+,109
Cc1ccc(S(=O)(=O)Nc2ccc3nc(C)sc3c2)cc1,/,i,100
Oc1ccc(C[C@@H]2CNCCN2CC2CCCCC2)cc1,0,i,98
CC(C)Cn1c(/C=N/Nc2nc3ccccc3[nH]2)nc2ccccc21,0,+,81
O=C(NC1CCCCC1)N1CCNCC1,0,i,105
CCOC(=O)C1Nc2ccc(C(F)(F)F)cc2C2c3ccccc3CC12 (stereo not given),0,i,100
O=C(c1cccnc1)N1CCCCN2[C@H](C1)[C@@H](c1ccc(C#Cc3ccccn3)cc1)[C@@H]2CO,0,/,/
COc1ccc(CN(C)C[C@H]2OCCCC[C@H](C)Oc3ccc(NS(=O)(=O)c4ccccc4)cc3C(=O)N([C@@H](C)CO)C[C@H]2C)cc1,0,/,/
COc1ccc(C#Cc2ccc3c(c2)[C@H]2[C@H](CCN2C(=O)CC2CC2)[C@@H](CO)N3)cc1,0,/,/
Cc1ccc2c(c1)c1c3n2CCN=C3CCC1,/,+,100
CCS(=O)(=O)N1Cc2cc(C(=O)N(C)C)nc(-c3cccc(-c4ccc(C#N)cc4)c3)c2[C@@H]1CCO,0,/,/
SMILES,Xi reactivation,Myeloid diff 2,ABCB6 inh 2
Cc1ccnn1CC(=O)N/N=C/c1ccc([N+](=O)[O-])s1,0,+,93
COc1ccccc1CNC(=O)COC(=O)CCN1C(=O)C2CC=CCC2C1=O (stereo not given),1,i,102
CC(=O)CC(c1ccccc1)S(=O)(=O)c1ccc([N+](=O)[O-])cc1 (stereo not given),0,+,127
N#Cc1cccc(-c2ccc(C3[C@H]4CNC[C@@H]3N4C(=O)Nc3ccccc3F)cc2)c1 (stereo not given in full),0,/,/
CN(C)/C=C1\C=C2C(=O)c3ccccc3N2C1=O,?,+,131
CO[C@@H]1CN(C)C(=O)c2cc(NC(=O)Nc3cccc(F)c3)ccc2OC[C@@H](C)N(C(=O)Nc2c(C)noc2C)C[C@H]1C,0,/,/
CCn1c(SCC(=O)N/N=C/c2ccc(C)o2)nnc1-c1ccc(C(C)(C)C)cc1,0,+,93
CCn1c(=N)n(CC(O)c2ccco2)c2ccccc21 (stereo not given),/,i,95
CC(C)n1cnc2c(Nc3cccc(Cl)c3)nc(NCCCO)nc21,0,+,95
COc1ccc(-c2cc(-c3ccc(Cl)cc3)c(C#N)c(SCC(=O)O)n2)cc1,0,i,99
CC(=O)Nc1cccc(-c2ccnc3c2CC(C)(C(=O)NCc2ccc(F)c(F)c2)O3)c1 (stereo not given),0,+,110
